The target in assay [1] is T1, Polyunsaturated fatty acid lipoxygenase ALOX15 (Homo sapiens) (UniProt P16050).
T1 sequence (whole entry): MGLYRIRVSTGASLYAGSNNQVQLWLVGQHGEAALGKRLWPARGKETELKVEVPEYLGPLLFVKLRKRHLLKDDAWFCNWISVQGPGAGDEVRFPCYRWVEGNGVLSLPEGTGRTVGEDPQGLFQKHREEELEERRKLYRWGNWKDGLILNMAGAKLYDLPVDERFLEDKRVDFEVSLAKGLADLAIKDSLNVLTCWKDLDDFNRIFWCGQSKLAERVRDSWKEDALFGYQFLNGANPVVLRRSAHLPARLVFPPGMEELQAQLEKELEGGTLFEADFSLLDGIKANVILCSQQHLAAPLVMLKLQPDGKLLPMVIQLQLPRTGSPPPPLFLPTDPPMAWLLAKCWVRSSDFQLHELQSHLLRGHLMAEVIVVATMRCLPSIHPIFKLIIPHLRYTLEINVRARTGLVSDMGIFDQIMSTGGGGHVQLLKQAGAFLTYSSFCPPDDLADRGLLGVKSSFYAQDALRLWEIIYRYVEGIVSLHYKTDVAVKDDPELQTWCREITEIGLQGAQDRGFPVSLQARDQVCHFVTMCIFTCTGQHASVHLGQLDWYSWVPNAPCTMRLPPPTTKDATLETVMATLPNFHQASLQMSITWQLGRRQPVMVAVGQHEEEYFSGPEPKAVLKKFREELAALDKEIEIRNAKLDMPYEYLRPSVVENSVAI
Put plainly: Inhibition of recombinant human 15-LOX-1 expressed in Escherichia coli BL21(DE3) at 10 uM preincubated with UV light at 365 nm followed by measuring UV absorbance of 13(S)-HpODE at 234 nm over 16 mins. Particulars: TDE = time-dependent effect. In outline:
(§1)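 Light-sensitivity test: h-15-LOX-1 preincubated with inhibitor for 2, 5 and 10 min under daylight, 365 nm UV irradiation or darkness, in triplicate. Linoleic acid conversion to 13(S)-HpODE then followed at 234 nm over 16 min, relative to a no-inhibitor positive control. Buffer 25 mM HEPES pH 7.4. Experiments repeated at least twice.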

The target of assay [2] is T1, Polyunsaturated fatty acid lipoxygenase ALOX15 (Homo sapiens). Put plainly: Inhibition of recombinant human 15-LOX-1 expressed in Escherichia coli BL21(DE3) at 10 uM preincubated in light followed by measuring UV absorbance of 13(S)-HpODE at 234 nm over 16 mins. As to conditions: TDE = time-dependent effect. Summed up: as §1
For assay [3] the target is unchanged. Put plainly: Inhibition of recombinant human 15-LOX-1 expressed in Escherichia coli BL21(DE3) at 10 uM preincubated with UV light at 254 nm for 2 to 10 mins followed by measuring UV absorbance of 13(S)-HpODE at 234 nm over 16 mins. Summed up: (§2)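 254 nm UV irradiation used as a control during preincubation of h-15-LOX-1 with inhibitor. Activity was then read as 13(S)-HpODE absorbance at 234 nm over 16 min, against a no-inhibitor control. Assay buffer 25 mM HEPES pH 7.4.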

Assay [4] shares this target. Put plainly: Inhibition of recombinant human 15-LOX-1 expressed in Escherichia coli BL21(DE3) assessed as residual activity at 10 uM preincubated in darkness followed by measuring UV absorbance of 13(S)-HpODE at 234 nm over 16 mins. Summed up: as §1
Assay [5] relates to HCC-1.2. Put plainly: Photocytotoxicity against human HCC1.2 cells assessed as decrease in cell viability at 1 to 10 uM preincubated with day light for 10 mins measured after 48 hrs by neutral red assay. The assay is classed as functional, cell-based.
For assay [6], the target named is T2, Polyunsaturated fatty acid lipoxygenase ALOX15 (Homo sapiens, UniProt P16050).
T2 sequence (P16050 whole entry): T1 sequence (whole entry)
Put plainly: Inhibition of recombinant human 15-LOX-1 expressed in Escherichia coli BL21(DE3) using linoleic acid as substrate preincubated for 10 mins followed by substrate addition.

Assay [7] deals with HCC-1.2. Put plainly: Cytotoxicity against human HCC1.2 cells assessed as growth inhibition after 48 hrs by neutral red assay. It is filed as functional. As to conditions: for CC50: HCC-1.2, 48 h, read-out: LD50 (the source's name). Summed up:
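HCC-1.2 hepatocarcinoma cells grown in RPMI1640 with 10% heat-inactivated FCS at 37 °C, 5% CO2. 2 × 10^5 cells/well seeded and grown 48 h. Viable cells quantified by neutral red (50 μg/mL) uptake from serum-free medium over 2 h. Dye dissolved in 1% acetic acid/70% ethanol, read as absorbance 560 minus 620 nm. Triplicate wells; three to five independent experiments; LD50 reported.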

For assay [8], the system named is HCC-1.2. Put plainly: Photocytotoxicity against human HCC1.2 cells assessed as decrease in cell viability at 1 to 10 uM preincubated with UV light at 365 nm for 10 mins measured after 48 hrs by neutral red assay. It is filed as functional, cell-based.
The subject of assay [9] is HCC-1.2. Put plainly: Photocytotoxicity against human HCC1.2 cells assessed as growth inhibition at 1 to 10 uM after day light irradiation for 10 mins. The assay is classed as functional, cell-based.
Assay [10] deals with T1, Polyunsaturated fatty acid lipoxygenase ALOX15 (Homo sapiens). Put plainly: Inhibition of recombinant human 15-LOX-1 expressed in Escherichia coli BL21(DE3) assessed as residual activity at 15 uM preincubated in darkness followed by measuring UV absorbance of 13(S)-HpODE at 234 nm over 16 mins. Summed up:
as §1

Assay [11] shares this target. Put plainly: Inhibition of recombinant human 15-LOX-1 expressed in Escherichia coli BL21(DE3) at 15 uM preincubated with UV light at 365 nm followed by measuring UV absorbance of 13(S)-HpODE at 234 nm over 16 mins. As to conditions: TDE = time-dependent effect. In outline: as §1
The target is the same in assay [12]. Put plainly: Inhibition of recombinant human 15-LOX-1 expressed in Escherichia coli BL21(DE3) assessed as residual activity at 50 uM using linoleic acid as substrate preincubated for 10 mins followed by substrate addition. In outline:
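h-15-LOX-1 (1:100 enzyme stock, 1:400 final) preincubated 10 min at room temperature with inhibitor in 25 mM HEPES pH 7.4, then linoleic acid added to 25 µM final (inhibitor 50 µM final). 13(S)-HpODE formation read as A234 over time, rate taken from linear part within first 16 min; no-inhibitor = 100%, no-enzyme = 0%. Triplicate.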

Assay [13] shares this target. Put plainly: Uncompetitive inhibition of recombinant human 15-LOX-1 expressed in Escherichia coli BL21(DE3) assessed as enzyme apparent Vmax at 6 uM using linoleic acid as substrate preincubated for 10 mins followed by substrate addition by Lineweaver-Burk plot analysis (reference value: 106.10 +/- 40.95 abs/hr).
For assay [14] the target is unchanged. Put plainly: Inhibition of recombinant human 15-LOX-1 expressed in Escherichia coli BL21(DE3) at 15 uM preincubated with UV light at 254 nm for 2 to 10 mins followed by measuring UV absorbance of 13(S)-HpODE at 234 nm over 16 mins. In outline: as §2
The target is the same in assay [15]. Put plainly: Inhibition of recombinant human 15-LOX-1 expressed in Escherichia coli BL21(DE3) at 15 uM preincubated in light followed by measuring UV absorbance of 13(S)-HpODE at 234 nm over 16 mins. Particulars: TDE = time-dependent effect. Summed up:
as §1

Assay [16] has the same target. Put plainly: Uncompetitive inhibition of recombinant human 15-LOX-1 expressed in Escherichia coli BL21(DE3) assessed as enzyme apparent Vmax at 8 uM using linoleic acid as substrate preincubated for 10 mins followed by substrate addition by Lineweaver-Burk plot analysis (reference value: 106.10 +/- 40.95 abs/hr).

The source made the active and inactive calls. The rule behind the calls is not given here.

What is called IC50 is the concentration at which inhibition is half-maximal.

Regarding `Nc1[nH]c(C(=O)c2ccccc2)c(-c2ccc(Cl)cc2Cl)c1C(=O)c1cccc(Cl)c1`, the inhibition entry in assay [1] and in [2] was “Tde” throughout. Also, in assay [3], the inhibition result was “inactive”. Besides, the Activity in assay [4] was 80%; in the assay on HCC-1.2 [7], “Dose-dependent effect”. In addition, the outcome in the assay with HCC-1.2 [5], in the assay on HCC-1.2 [8] and in the assay on HCC-1.2 [9] was Active. For the same compound, the IC50 in assay [6] was 6.9 µM. The CC50 with HCC-1.2 [7] is 0.69 µM.

With `Nc1[nH]c(C(=O)c2ccccc2)c(-c2ccc(Cl)cc2Cl)c1C(=O)c1ccc(Cl)c(Cl)c1`, the Activity in assay [10] is 80%; in assay [12] it was 40.8%; in the assay with HCC-1.2 [7] it was “Dose-dependent effect”. The inhibition result in assay [11] and in assay [15] was “Tde” throughout. For the same compound, the Vmax(app) in assay [13] worked out at 68.2 abs/hr; in assay [16], 47.2 abs/hr. The IC50 in assay [6] was 12.8 µM. Moreover, the CC50 in the assay with HCC-1.2 [7] is 0.55 µM. In [14], the inhibition result was “inactive”.

The values are drawn from ChEMBL document CHEMBL4130408, “Photoactivation provides a mechanistic explanation for pan-assay interference behaviour of 2-aminopyrroles in lipoxygenase inhibition” (Eur J Med Chem, 2017).
